These results are taken from ChEMBL document CHEMBL1137800, “Evaluation of marine sponge metabolites for cytotoxicity and signal transduction activity” (J Nat Prod, 1993).

A short description of data set [1]: Cytotoxicity against mouse EL-4.IL-2 cells after 3 to 4 days by Trypan blue exclusion test. Format: functional, cell-based.
The species entered for data set [2] is Mus musculus. Description: Induction of PKC-mediated mouse EL-4.IL-2 cells adherence by MTT assay. In a few lines:
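EL-4.IL-2 cells (2.5×10^5/well) in RPMI 1640 with 10% FCS and 2-mercaptoethanol, incubated 1 h at 37° with compound in triplicate, without PMA and also with 16 nM PMA (final), EtOH ≤1.25%. Non-adherent cells removed by four shaking washes. Adherent cells quantified by MTT (4 h) with iPrOH solubilisation at 570 nm. Parallel unwashed plate monitored cytotoxicity.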

In data set [3] the test system is P388. Description: Cytotoxicity against mouse P388 cells after 48 hrs by MTT assay. Format: functional, cell-based. Conditions: P388, 48 h. In a few lines:
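P-388 cells seeded at 1×10^5 cells/ml in RPMI 1640 with 10% horse serum and gentamicin (50 μg/ml). Exposed 48 h at 37° to compound at 10.0, 1.0, 0.10 or 0.010 μg/ml; MeOH vehicle evaporated under vacuum. MTT added for 90 min, formazan dissolved in acidified iPrOH, A570 read. IC50 from linear regression of logit-transformed absorbance relative to drug-free wells.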
In general terms: Formazan colour is commonly taken as a measure of viable cells.

The test system of data set [4] is A549. Put plainly: Cytotoxicity against human A549 cells after 48 hrs by MTT assay. Conditions: A549, 48 h. Format: functional, cell-based. In a few lines:
(§1)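 A549 and HT-29 cells grown in RPMI 1640 with 10% horse serum and exposed at 37° in gentamicin-containing medium, with MeOH vehicle evaporated. Exposure ran 48 h […] before MTT was added for 90 min. Formazan dissolved in acidified iPrOH and A570 read. IC50 from logit-regression of absorbance versus drug-free wells; 5-fluorouracil and adriamycin included as controls.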

The test system of data set [5] is HT-29. Put plainly: Cytotoxicity against human HT-29 cells after 48 hrs by MTT assay. Format: functional, cell-based. Conditions: HT-29, 48 h. Put shortly: as §1
For data set [6], the species on record is Mus musculus. Put plainly: Inhibition of PKC-mediated mouse EL-4.IL-2 cells adherence by MTT assay. Put shortly: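 Mouse EL-4.IL-2 cells (2.5×10^5/well, within 15 passages of frozen stock) incubated 1 h at 37° with compounds in triplicate, with PMA (16 nM final) or without PMA; final EtOH ≤1.25%. Four shaker wash cycles. Adherent cells read by MTT, 4 h at 37°, formazan dissolved in iPrOH, A570. A parallel unwashed plate without PMA monitored cytotoxicity. Adherence inhibitor: blocks PMA-induced adherence, induces none alone, not cytotoxic.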

Data set [7] has as its system A549. Put plainly: Antitumor activity against human A549 cells xenografted in mouse at 0.3 mg/kg relative to control. Format: functional.
The subject of data set [8] is Mus musculus. Put plainly: Toxicity in human A549 cells xenografted mouse at 0.3 mg/kg. Further details: dose 0.3 mg/kg. The following applies: in vivo. Format: organism-based. A general note: In xenograft studies the graft and the host belong to different species.
Data set [9] concerns Malme-3M. Description: Cytotoxicity against human MALME-3M cells. Conditions: read-out: Log10LC50 (converted). Format: functional.
The subject of data set [10] is M19-MEL. Put plainly: Cytotoxicity against human M19-MEL cells. Format: functional. The following applies: read-out: Log10LC50 (converted).
Data set [11] relates to SK-MEL-5. Put plainly: Cytotoxicity against human SK-MEL-5 cells. Format: functional. The following applies: read-out: Log10LC50 (converted).

The structures appear in SMILES notation. Converted amounts (≈) assume the structure as drawn. The source made the active and inactive calls. The calls are words filed in the database; no cut-off is given here.

One may read the IC50 as the concentration at which inhibition is half-maximal. High values mean a need for much substance, low ones inhibition by little substance. For the compound `CO[C@H]([C@H](C)/C=C/N(C)C=O)[C@@H](C)C(=O)CC[C@H](C)[C@H](C[C@@H]1OC(=O)C[C@@H](OC(N)=O)C[C@H](C)C[C@H](O)[C@H](C)[C@@H](OC)c2coc(n2)-c2coc(n2)-c2coc(n2)/C=C/C[C@H](OC)[C@H]1C)OC` [KABIRAMIDE C], the IC50 in data set [1] worked out at 0.3 µg/mL (≈ 0.318 µM); in [3] it was 0.3 µg/mL (≈ 0.318 µM); in data set [4], 0.8 µg/mL (≈ 0.849 µM). Also, the result in data set [2] was Active.
`O=C1C[C@H]2S[C@H]3C[C@]2(C=C1Br)C1=C(N3)C(=O)c2[nH]cc3c2C1=NCC3` [DISCORHABDINE A]: the IC50 in data set [5] was found to be 0.01 µg/mL (≈ 0.024 µM); in [1] it was 4.8 µg/mL (≈ 11.5 µM); in data set [3], 0.1 µg/mL (≈ 0.24 µM); in data set [4] it was 0.04 µg/mL (≈ 0.0961 µM). The outcome in data set [2] was Active.
For `C1=C\CCCCN(CCc2nccc3c2[nH]c2ccccc23)CCCC/1` [MANZAMINE C] the same measures were 1.5 µg/mL (≈ 4.32 µM), 12 µg/mL (≈ 34.5 µM), 2.6 µg/mL (≈ 7.48 µM), 3.5 µg/mL (≈ 10.1 µM) and “Active”.
On to `COC1=Cc2ccnc3ccnc(c23)C1=O` [DEMETHYLOXY-AAPTAMINE], for which the half-inhibitory concentration (IC50) in data set [5] is 1.5 µg/mL (≈ 7.07 µM); in data set [1], less than 0.05 µg/mL; in data set [3], 1.6 µg/mL (≈ 7.54 µM); in data set [4], 5.2 µg/mL (≈ 24.5 µM). Also, the outcome in [2] was Active.
On to `O=C1c2nccc(O)c2-c2nc3ccccc3c3ccnc1c23` [MERIDINE], for which the IC50 in data set [5] came out at 0.2 µg/mL (≈ 0.668 µM); in [1], 8.8 µg/mL (≈ 29.4 µM); in data set [3], 2 µg/mL (≈ 6.68 µM); in data set [4], 4.5 µg/mL (≈ 15 µM). For the same compound, the outcome in data set [2] was Active.
For the compound `[C-]#[N+]C(C)(C)C[C@@H]1C[C@H](C)[C@H]2CC[C@H](C)[C@@]3([N+]#[C-])CCC(=C)[C@@H]1[C@H]23` [DIISOCYANOAMPHILECTENE], the half-inhibitory concentration (IC50) was 1.2 µg/mL (≈ 3.7 µM) in data set [5], 0.7 µg/mL (≈ 2.16 µM) in data set [3] and 13 µg/mL (≈ 40.1 µM) in data set [4].
As to `C[C@H]1CC[C@H]2C(C)(C)CCC[C@]23Oc2ccc(O)cc2C[C@]13C` [AUREOL], the half-maximal inhibitory concentration (IC50) in [5] was 4.7 µg/mL (≈ 14.9 µM); in [1], 9.9 µg/mL (≈ 31.5 µM); in [3], more than 20 µg/mL; in data set [4], 4.3 µg/mL (≈ 13.7 µM). Besides, in data set [6], the outcome was Active.
As to `Cn1cc2c3c1C(=O)C1=C(C3=NCC2)C2(C=C(Br)C(=O)C(Br)=C2)CCN1` [DISCORHABDIN], the IC50 in [5] amounted to 0.1 µg/mL (≈ 0.21 µM); in data set [1] it was 0.5 µg/mL (≈ 1.05 µM); in [3], 0.5 µg/mL (≈ 1.05 µM); in data set [4] it was 0.3 µg/mL (≈ 0.629 µM). Besides, in [2], the result was Active.
Take `CC1=CC(=O)[C@]2(C)CC[C@H]([C@H](C)CC(=O)CC(C)C)[C@H]2CC1` [REISWIGIN A]: the IC50 was 6 µg/mL (≈ 19.7 µM) in data set [5], 8.5 µg/mL (≈ 27.9 µM) in data set [3] and 7.2 µg/mL (≈ 23.6 µM) in data set [4].
On to `CN(C)CCc1c2ncsc2c2c3c(c4ccccc4nc13)C=CN2C` [DERCITIN], for which the half-maximal inhibitory concentration (IC50) in data set [5] is 0.02 µg/mL (≈ 0.0555 µM); in [1] it was less than 6 µg/mL; in [3] it was 0.2 µg/mL (≈ 0.555 µM); in data set [4], 0.07 µg/mL (≈ 0.194 µM). For the same compound, the outcome in [6] was Active.
Turning to `CCCCCCCCCCCCCCCC[C@@]1(OC)C=C[C@@H](CC(=O)OC)OO1` [CHONDRILLIN], the 50% inhibitory concentration (IC50) in data set [5] was 1.1 µg/mL (≈ 2.67 µM); in [1], 0.4 µg/mL (≈ 0.969 µM); in data set [3] it was 2.4 µg/mL (≈ 5.82 µM); in data set [4] it was 0.3 µg/mL (≈ 0.727 µM). For the same compound, the result in data set [2] was Active. For the same compound, the outcome in data set [7] was inactive.
`[C-]#[N+][C@@]12CCC(=C)[C@H]3[C@H](CC(C)(C)NC=O)C[C@H](C)[C@@H](CC[C@@H]1C)[C@@H]32`: the IC50 turned out to be 3.5 µg/mL (≈ 10.2 µM) in [5], 2.9 µg/mL (≈ 8.47 µM) in [1], 4.2 µg/mL (≈ 12.3 µM) in data set [3] and 5.3 µg/mL (≈ 15.5 µM) in data set [4]. Also, in data set [2], the outcome was Active.
Regarding `O[C@]12C=C(c3nccc4c3[nH]c3ccccc34)[C@@H]3CCN(CCCC/C=C\CC1)C[C@@]31C[C@@H]3/C=C\CCCCN3[C@H]12` [MANZAMINE A], the results for the IC50 in [5], in data set [3] and in [4] were 0.8 µg/mL (≈ 1.46 µM), 2.4 µg/mL (≈ 4.37 µM) and 1.3 µg/mL (≈ 2.37 µM), respectively.
Broadly, the T/C is the ratio of treated to control. Take `C/C1=C/C(=O)O[C@@H]2C[C@@H](CC[C@H](C)/C=C\C=C\CC1)O[C@@](O)([C@@H]1CSC(=O)N1)C2` [LATRUNCULIN A]: the IC50 in [5] is 0.06 µg/mL (≈ 0.142 µM); in data set [1] it was 0.1 µg/mL (≈ 0.237 µM); in data set [3] it was 4.1 µg/mL (≈ 9.73 µM); in data set [4] it was 0.06 µg/mL (≈ 0.142 µM). In [7], this compound came in with a T/C of 146%. For the same compound, the Activity result in data set [8] was “Non-toxic”. For the same compound, the outcome in data set [6] was Active.
Regarding `CSc1c2c3c(n1C)C(=O)C(=O)C(Cl)=C3NCC2` [BATZELLINE A], the IC50 in [5] was 2.8 µg/mL (≈ 9.9 µM); in data set [1], 22.9 µg/mL (≈ 81 µM); in data set [3], 5.3 µg/mL (≈ 18.7 µM); in data set [4] it was 0.7 µg/mL (≈ 2.48 µM). The result in [2] was Active. Besides, in [7], the result was inactive. Besides, the CC50 in [9] is 15.5 µM; in data set [10], 6.61 µM; in data set [11], 6.61 µM.
For `C[C@H]1C[C@]2(O[C@H]3C[C@H]4[C@@H]5CC[C@H]6C[C@H](O)CC[C@]6(C)[C@H]5[C@@H](O)C[C@]4(C)[C@H]3[C@@]2(C)O)OC1(C)C` [EPIHIPPURISTANOL], the half-inhibitory concentration (IC50) in [5] was 0.05 µg/mL (≈ 0.108 µM); in data set [3], 0.5 µg/mL (≈ 1.08 µM); in data set [4], 0.04 µg/mL (≈ 0.0865 µM).
In the case of `CC1(C)CCC[C@]2(C)[C@H]3C=C4C=C(O)C(=O)C=C4O[C@@]3(C)CC[C@@H]12` [PUUPEHENONE], the half-maximal inhibitory concentration (IC50) in data set [5] stood at 0.2 µg/mL (≈ 0.609 µM); in data set [3], 1.3 µg/mL (≈ 3.96 µM); in [4], 0.4 µg/mL (≈ 1.22 µM).
Regarding `CC[C@H](C)[C@H]1C(=O)NCCC(=O)N[C@H]([C@@H](C)CC)C(=O)N(C)[C@@H](C(C)C)C(=O)N(C)[C@@H](C)C(=O)NCCC(=O)N[C@H](CC(C)C)C(=O)N(C)[C@H]([C@@H](C)CC)C(=O)O[C@H](C)[C@H](NC(=O)[C@@H](CC(C)C)N(C)C(=O)[C@@H](NC(=O)COC)C(C)C)C(=O)NCCC(=O)N[C@H](CC(C)C)C(=O)N1C` [THEONELLAMINE B], the 50% inhibitory concentration (IC50) in [5] is 5.1 µg/mL (≈ 3.63 µM); in [3], more than 20 µg/mL; in data set [4], 5.3 µg/mL (≈ 3.77 µM).
Consider `C1=C\CC[C@]23CN4CCCC/C=C\CC[C@@]5(O[C@H]5[C@@H](c5nccc6c5[nH]c5ccccc56)[C@@H]2CC4)[C@@H]3NCCCC/1` [MANZAMINE B], for which the IC50 in [5] is 1.6 µg/mL (≈ 2.9 µM); in data set [3], 6.6 µg/mL (≈ 12 µM); in data set [4] it was 4.5 µg/mL (≈ 8.17 µM).
